Drawing on ChEMBL document CHEMBL1268974, “Synthesis and antitumour activity of glycyrrhetinic acid derivatives” (Bioorg Med Chem, 2010), this text covers Activity for 1 molecule.

The test system of experiment [1] is A549. The experiment in a line: Induction of apoptosis in human A549 cells at IC90 concentration after 24 to 48 hrs using acridine orange/ethidium bromide dye by fluorescence microscopic analysis. The format is functional, cell-based. Summed up:
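About 500,000 cells were seeded in flasks and grown for 24 h, then the medium was replaced with compound-containing medium. After 24–48 h, floating cells in the supernatant were pelleted, washed and resuspended in PBS, mixed with acridine orange/ethidium bromide and examined by fluorescence microscopy. Green nuclear fluorescence was scored as apoptotic and red nuclei as necrotic.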

In experiment [2] the test system is A2780 (Homo sapiens). The experiment is described as follows: Induction of apoptosis in human A2780 cells assessed as DNA ladder formation at IC90 concentration after 24 hrs by agarose gel electrophoresis.

Calls of active or inactive are those of the source. The rule behind the calls is not given here.

As to `COC(=O)[C@@]1(C)CC[C@]2(C)CC[C@]3(C)C(=CC(=O)[C@@H]4[C@@]5(C)CC[C@H](OC(=O)CCN)C(C)(C)[C@@H]5CC[C@]43C)[C@@H]2C1`, the outcome in experiment [1] and in experiment [2] was Active.
